Rows were chosen to be rich in hits. Some 1.9% of all compounds tested hit in one or more screens of this group.
M4 antag: blocks acetylcholine activation of human M4 receptor; P08173; CHO-hM4 cells, ACh EC80, Fluo-8 calcium fluorescence; inhibition, % at 3 µM; 0.73% of 360,000 active;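 active = inhibition above its plate's cutoff, the mean inhibition of sample wells plus 3 SD, cut at about 27% in these data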
CHRM5 agonist: CHRM5 agonism in calcium assay; activation, % at 3 µM; 0.19% of 360,000 active; CHO-K1 hM5 cells, Fluo-8 calcium fluorescence; 0% DMSO wells, 100% maximal acetylcholine response; P08912; AID 624037;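 active = activation above the run's mean over test compounds plus 3 SD, cut at about 23% in these data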;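 also: signal is peak over basal fluorescence ratio across the kinetic read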
Target sequence (P08912 whole entry, looked up): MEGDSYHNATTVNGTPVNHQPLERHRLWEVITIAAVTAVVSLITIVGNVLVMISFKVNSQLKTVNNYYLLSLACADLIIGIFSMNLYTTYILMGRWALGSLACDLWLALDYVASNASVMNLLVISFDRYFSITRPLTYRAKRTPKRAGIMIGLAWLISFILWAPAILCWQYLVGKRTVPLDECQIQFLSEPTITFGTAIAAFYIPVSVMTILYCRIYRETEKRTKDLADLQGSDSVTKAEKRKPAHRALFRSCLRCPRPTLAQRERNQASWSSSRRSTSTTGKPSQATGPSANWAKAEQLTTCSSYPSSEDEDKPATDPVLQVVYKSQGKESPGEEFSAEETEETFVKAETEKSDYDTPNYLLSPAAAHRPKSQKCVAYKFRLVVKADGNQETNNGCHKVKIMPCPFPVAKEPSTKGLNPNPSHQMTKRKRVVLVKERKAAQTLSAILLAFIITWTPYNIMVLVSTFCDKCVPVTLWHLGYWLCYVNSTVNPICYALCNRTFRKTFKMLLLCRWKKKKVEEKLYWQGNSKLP
CHRM5 antagonist: CHRM5 antagonism in calcium assay | CHO-hM5 cells, Fluo-8 calcium fluorescence, ACh EC80 | inhibition, % at 3 µM | 0.59% of 360,000 active;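 active = inhibition above a per-plate cutoff, the mean of that plate's test compounds plus 3 SD, cut at about 27% in these data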
CHRM5 PAM: potentiates acetylcholine response at human M5 receptor. P08912. AID 624038. 0.3% of 360,000 active. CHO-K1 hM5, Fluo-8 calcium, ACh EC20 PAM; 0% = ACh EC20, 100% = ACh EC100. activation, % at 3 µM;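 active = activation above the run cutoff, the mean activation of all test compounds plus 3 SD, cut at about 18% in these data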
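System – CHO-K1 hM5 cells · Compound – 3 µM, single dose · Incubation – compound preincubation 140 s before EC20 acetylcholine addition · Technique – Fluo-8 calcium fluorescence · Measure – Max/basal fluorescence ratio as % of EC20–EC100 ACh window · Benchmarks – low control EC20 acetylcholine (0%), high control EC100 acetylcholine (100%) · Replication – singlicate, one well per test compound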
M4 PAM: CHRM4 positive allosteric modulation. CHO-K1 hM4/Gqi5, Fluo-8 calcium fluorescence, ACh EC20; 0% = ACh EC20, 100% = maximal ACh. AID 624126. activation, % at 3 µM. 0.4% of 360,000 active. P08173;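 active = activation above its plate's cutoff, the mean activation of sample wells plus 3 SD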
M4 ag: CHRM4 agonism in calcium assay. P08173. CHO-K1 hM4/Gqi5, Fluo-8 calcium fluorescence; vehicle 0%, full acetylcholine response 100%. activation, % at 3 µM. 0.14% of 360,000 active. AID 624127;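 active = activation above the run mean over all test wells plus 3 SD, cut at about 32% in these data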;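 also: peak over basal fluorescence ratio per well then scaled between controls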
Large screens that a line does not name were inactive.

O=c1[nH]c2ccccc2n1C1CCN(Cc2ccc(-c3nc4ccccc4nc3-c3ccccc3)cc2)CC1	CHRM5 agonist 32
CCCCn1nnnc1C(CCc1ccccc1)N1CCC(n2c(=O)[nH]c3ccccc32)CC1 (centres undefined)	none
Cc1nn(Cc2ccccc2Cl)c(Cl)c1C(=O)O	none
O=C1NCN(c2ccccc2)C12CCN(C(c1ccccc1OC(F)(F)F)c1nnnn1-c1ccc3c(c1)OCCO3)CC2 (centres undefined)	none
O=S(=O)(c1ccc(Cl)cc1)N1Cc2cc(Br)ccc2-n2nncc2C1	none
CC1OC(OC2CC(O)C3(CO)C4C(O)CC5(C)C(C6=CC(=O)OC6)CCC5(O)C4CCC3(O)C2)C(O)C(O)C1O (centres undefined)	none
CN1[C@H]2CC[C@@H]1C(C(=O)N1CCOCC1)=C(O)C2	none
CCN1C(=O)CC(c2cccnc2)=Nc2ccccc21	CHRM5 PAM 19
C[C@@H]1CN([C@H](C)CO)C(=O)CCCn2nncc2CO[C@@H]1CN(C)C(=O)Oc1ccc2ccccc2c1	none
CC(=O)c1cn(Cc2ccccc2C#N)c2ccccc12	M4 antag 29, CHRM5 antagonist 37
CCOC(=O)/C(CCCN(CC)CC)=N\O	M4 antag 34, CHRM5 antagonist 35
Cc1ccc(S(=O)(=O)N2Cc3cc(-c4ccccc4)ccc3-n3nncc3C2)cc1	none
CC(C)(C)P(=O)(N1CCOCC1)N1CCOCC1	none
COc1ccc(-c2ccc3c(c2)CNCc2cnnn2-3)cc1	none
CC(C)C(=O)c1cn(Cc2ccccc2C#N)c2ccccc12	none
CC(=O)OC(C)(C)/C=C/C(=O)C(C)(O)C1C(O)CC2(C)C3CC=C4C(CC(O)C(=O)C4(C)C)C3(C)C(=O)CC12C (centres undefined)	M4 PAM 16
CC1(C(O)(C#CCN2CCCCC2)c2ccccc2)CCCC1 (centres undefined)	M4 antag 99, CHRM5 antagonist 99
CC(=O)O[C@H]1CC[C@@]2(C)[C@H](C1)C(=O)C[C@H]1[C@@H]3CC[C@@H]4[C@@H](CN5C[C@@H](C)CC[C@H]5[C@@]4(C)O)[C@@H]3C[C@@H]12	M4 antag 65
S=C=Nc1cccc(C2(N3CCCCC3)CCCCC2)c1	CHRM5 antagonist 27
CN(C)P1(=O)N(C)CCN1C	none
COc1ccc2ccccc2c1CNCCc1ccccc1	CHRM5 PAM 18
N[C@@H](CCl)C(=O)O	M4 antag 51
CC(C)[N+](C)(CCC(C(N)=O)(c1ccccc1)c1ccccc1)C(C)C	M4 antag 100, CHRM5 antagonist 99
Cc1cc(C)c(S(=O)(=O)N2Cc3ccccc3-n3nncc3C2)c(C)c1	none
Cc1ccc2nc(-c3ccc(CN4CCC(n5c(=O)[nH]c6ccccc65)CC4)cc3)c(-c3ccccc3)nc2c1	CHRM5 agonist 27
CCCc1nc2ccc(Br)cc2c(=O)n1-c1ccc([N+](=O)[O-])c(C(F)(F)F)c1	CHRM5 antagonist 27
C[Se]C[C@@H](N)C(=O)O	none
CCCC[N+]12CCC(CC1)C(=C(c1ccccc1)c1ccccc1)C2	M4 antag 57, CHRM5 antagonist 72
CC(C)C[C@@H]1COc2cc(N3CCN(C)CC3)ccc2S(=O)(=O)N1	none
Cc1ncc(CN2CCCC(C(=O)c3ccc(C(C)(C)C)cc3)C2)s1 (centres undefined)	CHRM5 antagonist 29
CCOC(=O)c1cccc(C2=C(CNC(=O)c3ccc([N+](=O)[O-])cc3)[C@H]3CC[C@@H](C2)N3Cc2ccccc2)c1	none
O=[N+]([O-])/C=C/c1c(Cl)cccc1Cl	CHRM5 antagonist 29
CCC(=O)C(CCN1CCOCC1)(c1ccccc1)c1ccccc1	none
Cc1nn(Cc2ccc(Cl)cc2Cl)c(Cl)c1C(=O)O	M4 PAM 21
